Experimental data as given in ChEMBL document CHEMBL4689842, “EUbOPEN Chemogenomics Library wave 1” (2021).

Test system: HEK-293T
Assay: Multiplex assay against HEK293T;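 on Population Tubulin-Different-Phenotype (%): share of the cells with healthy nuclei that show this phenotype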
Assay type: toxicity, cell-based
Details: human
How it was run: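 Compound was added to live cells that had been stained at seeding with Hoechst33342, BioTracker Green Microtubule Cytoskeleton Dye, MitoTracker Red and Annexin V Alexa Fluor 680, and imaging followed on a CQ1 microscope at 37°C and 5% CO2. CellPathfinder machine-learning gating divided cells into Hoechst high-intensity objects or normal cells, normal cells into healthy, pyknosed or fragmented nuclei, and pyknosed cells into mitotic or apoptotic. Tubulin, mitochondrial-mass and membrane-permeability phenotypes are per cents of healthy-nucleus cells.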

[1] = 12 h, 1 µM, compound concentration 1 uM, replicate 1
[2] = 12 h, 1 µM, compound concentration 1 uM, replicate 2
[3] = 12 h, 10 µM, compound concentration 10 uM, replicate 1
[4] = 12 h, 10 µM, compound concentration 10 uM, replicate 2
[5] = 24 h, 1 µM, compound concentration 1 uM, replicate 1
[6] = 24 h, 1 µM, compound concentration 1 uM, replicate 2
[7] = 24 h, 10 µM, compound concentration 10 uM, replicate 1
[8] = 24 h, 10 µM, compound concentration 10 uM, replicate 2
[9] = 48 h, 1 µM, compound concentration 1 uM, replicate 1
[10] = 48 h, 1 µM, compound concentration 1 uM, replicate 2
[11] = 48 h, 10 µM, compound concentration 10 uM, replicate 1
[12] = 48 h, 10 µM, compound concentration 10 uM, replicate 2

COc1ccc(-c2ccc3ncc4c(c3c2)n(-c2ccc(N3CCNCC3)c(C(F)(F)F)c2)c(=O)n4C)cn1.O=C(O)/C=C\C(=O)O [BGT-226]
Population Apoptotic (%) [1]: 70%
Population Fragmented Nuclei (%) [1]: 22%
Population Healthy Nuclei (%) [1]: 2%
Population Hoechst High Intensity Objects (%) [1]: 25%
Population Mitochondria Different-Phenotype (%) [1]: 87%
Population Mitotic Cells (%) [1]: 29%
Population Normal (%) [1]: 74%
Population Pyknosed Nuclei (%) [1]: 74%
Population Tubulin-Different-Phenotype (%) [1]: 87%
Total Cell Count [1]: 358
Population Apoptotic (%) [2]: 78%
Population Fragmented Nuclei (%) [2]: 8%
Population Healthy Nuclei (%) [2]: 6%
Population Hoechst High Intensity Objects (%) [2]: 10%
Population Membrane Permeable-Phenotype (%) [2]: 0%
Population Mitochondria Different-Phenotype (%) [2]: 100%
Population Mitotic Cells (%) [2]: 21%
Population Normal (%) [2]: 89%
Population Pyknosed Nuclei (%) [2]: 84%
Population Tubulin-Different-Phenotype (%) [2]: 90%
Total Cell Count [2]: 162
Population Apoptotic (%) [3]: 72%
Population Fragmented Nuclei (%) [3]: 28%
Population Healthy Nuclei (%) [3]: 0%
Population Hoechst High Intensity Objects (%) [3]: 28%
Population Membrane Permeable-Phenotype (%) [3]: 50%
Population Mitochondria Different-Phenotype (%) [3]: 50%
Population Mitotic Cells (%) [3]: 27%
Population Normal (%) [3]: 71%
Population Pyknosed Nuclei (%) [3]: 70%
Population Tubulin-Different-Phenotype (%) [3]: 100%
Total Cell Count [3]: 306
Population Apoptotic (%) [4]: 96%
Population Fragmented Nuclei (%) [4]: 51%
Population Healthy Nuclei (%) [4]: 7%
Population Hoechst High Intensity Objects (%) [4]: 45%
Population Membrane Permeable-Phenotype (%) [4]: 11%
Population Mitochondria Different-Phenotype (%) [4]: 16%
Population Mitotic Cells (%) [4]: 3%
Population Normal (%) [4]: 54%
Population Pyknosed Nuclei (%) [4]: 41%
Population Tubulin-Different-Phenotype (%) [4]: 66%
Total Cell Count [4]: 454
Population Apoptotic (%) [5]: 70%
Population Fragmented Nuclei (%) [5]: 27%
Population Healthy Nuclei (%) [5]: 2%
Population Hoechst High Intensity Objects (%) [5]: 20%
Population Membrane Permeable-Phenotype (%) [5]: 12%
Population Mitochondria Different-Phenotype (%) [5]: 75%
Population Mitotic Cells (%) [5]: 29%
Population Normal (%) [5]: 79%
Population Pyknosed Nuclei (%) [5]: 69%
Population Tubulin-Different-Phenotype (%) [5]: 75%
Total Cell Count [5]: 358
Population Apoptotic (%) [6]: 84%
Population Fragmented Nuclei (%) [6]: 9%
Population Healthy Nuclei (%) [6]: 9%
Population Hoechst High Intensity Objects (%) [6]: 8%
Population Membrane Permeable-Phenotype (%) [6]: 7%
Population Mitochondria Different-Phenotype (%) [6]: 92%
Population Mitotic Cells (%) [6]: 15%
Population Normal (%) [6]: 91%
Population Pyknosed Nuclei (%) [6]: 81%
Population Tubulin-Different-Phenotype (%) [6]: 92%
Total Cell Count [6]: 169
Population Apoptotic (%) [7]: 77%
Population Fragmented Nuclei (%) [7]: 38%
Population Healthy Nuclei (%) [7]: 0%
Population Hoechst High Intensity Objects (%) [7]: 35%
Population Membrane Permeable-Phenotype (%) [7]: 0%
Population Mitochondria Different-Phenotype (%) [7]: 0%
Population Mitotic Cells (%) [7]: 22%
Population Normal (%) [7]: 64%
Population Pyknosed Nuclei (%) [7]: 61%
Population Tubulin-Different-Phenotype (%) [7]: 0%
Total Cell Count [7]: 317
Population Apoptotic (%) [8]: 98%
Population Fragmented Nuclei (%) [8]: 48%
Population Healthy Nuclei (%) [8]: 15%
Population Hoechst High Intensity Objects (%) [8]: 46%
Population Membrane Permeable-Phenotype (%) [8]: 25%
Population Mitochondria Different-Phenotype (%) [8]: 28%
Population Mitotic Cells (%) [8]: 1%
Population Normal (%) [8]: 53%
Population Pyknosed Nuclei (%) [8]: 35%
Population Tubulin-Different-Phenotype (%) [8]: 77%
Total Cell Count [8]: 422
Population Apoptotic (%) [9]: 74%
Population Fragmented Nuclei (%) [9]: 38%
Population Healthy Nuclei (%) [9]: 1%
Population Hoechst High Intensity Objects (%) [9]: 21%
Population Membrane Permeable-Phenotype (%) [9]: 0%
Population Mitochondria Different-Phenotype (%) [9]: 100%
Population Mitotic Cells (%) [9]: 25%
Population Normal (%) [9]: 78%
Population Pyknosed Nuclei (%) [9]: 60%
Population Tubulin-Different-Phenotype (%) [9]: 100%
Total Cell Count [9]: 380
Population Apoptotic (%) [10]: 84%
Population Fragmented Nuclei (%) [10]: 10%
Population Healthy Nuclei (%) [10]: 18%
Population Hoechst High Intensity Objects (%) [10]: 11%
Population Membrane Permeable-Phenotype (%) [10]: 3%
Population Mitochondria Different-Phenotype (%) [10]: 88%
Population Mitotic Cells (%) [10]: 15%
Population Normal (%) [10]: 88%
Population Pyknosed Nuclei (%) [10]: 71%
Population Tubulin-Different-Phenotype (%) [10]: 85%
Total Cell Count [10]: 166
Population Apoptotic (%) [11]: 85%
Population Fragmented Nuclei (%) [11]: 45%
Population Healthy Nuclei (%) [11]: 0%
Population Hoechst High Intensity Objects (%) [11]: 42%
Population Membrane Permeable-Phenotype (%) [11]: 0%
Population Mitochondria Different-Phenotype (%) [11]: 0%
Population Mitotic Cells (%) [11]: 14%
Population Normal (%) [11]: 57%
Population Pyknosed Nuclei (%) [11]: 54%
Population Tubulin-Different-Phenotype (%) [11]: 0%
Total Cell Count [11]: 360
Population Apoptotic (%) [12]: 98%
Population Fragmented Nuclei (%) [12]: 53%
Population Healthy Nuclei (%) [12]: 22%
Population Hoechst High Intensity Objects (%) [12]: 44%
Population Membrane Permeable-Phenotype (%) [12]: 14%
Population Mitochondria Different-Phenotype (%) [12]: 48%
Population Mitotic Cells (%) [12]: 1%
Population Normal (%) [12]: 55%
Population Pyknosed Nuclei (%) [12]: 24%
Population Tubulin-Different-Phenotype (%) [12]: 75%
Total Cell Count [12]: 397
